8 compounds from ChEMBL document CHEMBL3120138, “Glucocorticoid receptor modulators informed by crystallography lead to a new rationale for receptor selectivity, function, and implications for structure-based design” (J Med Chem, 2014) can be followed below.

Assay [1] concerns the target T1, Glucocorticoid receptor (Homo sapiens, UniProt P04150).
T1 sequence (P04150 whole entry): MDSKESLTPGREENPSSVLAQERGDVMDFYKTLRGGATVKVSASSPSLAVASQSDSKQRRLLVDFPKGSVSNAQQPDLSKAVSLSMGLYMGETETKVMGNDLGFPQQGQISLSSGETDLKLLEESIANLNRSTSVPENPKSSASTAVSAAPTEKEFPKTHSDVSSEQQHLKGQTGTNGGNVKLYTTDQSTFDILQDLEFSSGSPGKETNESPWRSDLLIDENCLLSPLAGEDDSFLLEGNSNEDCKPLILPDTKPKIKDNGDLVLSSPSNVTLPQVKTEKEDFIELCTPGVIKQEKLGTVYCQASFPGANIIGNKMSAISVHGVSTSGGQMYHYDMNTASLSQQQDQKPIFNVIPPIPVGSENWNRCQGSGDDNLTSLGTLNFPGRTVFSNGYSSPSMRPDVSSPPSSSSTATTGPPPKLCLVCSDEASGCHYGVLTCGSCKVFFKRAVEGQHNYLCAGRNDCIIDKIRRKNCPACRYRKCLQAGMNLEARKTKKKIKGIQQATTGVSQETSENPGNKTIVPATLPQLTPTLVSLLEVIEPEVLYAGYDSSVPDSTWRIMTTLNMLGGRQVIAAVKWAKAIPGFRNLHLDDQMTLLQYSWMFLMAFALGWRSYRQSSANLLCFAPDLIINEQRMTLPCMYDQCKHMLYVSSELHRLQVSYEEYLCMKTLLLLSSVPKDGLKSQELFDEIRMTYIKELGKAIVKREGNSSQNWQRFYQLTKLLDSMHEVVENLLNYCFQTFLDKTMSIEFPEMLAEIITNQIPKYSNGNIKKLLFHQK
As to the kind of experiment: Displacement of [3H]-dexamethasone from human glucocorticoid receptor expressed in HEK293 cells. Type of assay: cell-based. In general terms: Loss of bound radioactivity is the signal in a displacement assay; it reports binding, not function.

Assay [2] has as its target T2, Progesterone receptor (Homo sapiens, UniProt P06401).
T2 sequence (P06401 whole entry): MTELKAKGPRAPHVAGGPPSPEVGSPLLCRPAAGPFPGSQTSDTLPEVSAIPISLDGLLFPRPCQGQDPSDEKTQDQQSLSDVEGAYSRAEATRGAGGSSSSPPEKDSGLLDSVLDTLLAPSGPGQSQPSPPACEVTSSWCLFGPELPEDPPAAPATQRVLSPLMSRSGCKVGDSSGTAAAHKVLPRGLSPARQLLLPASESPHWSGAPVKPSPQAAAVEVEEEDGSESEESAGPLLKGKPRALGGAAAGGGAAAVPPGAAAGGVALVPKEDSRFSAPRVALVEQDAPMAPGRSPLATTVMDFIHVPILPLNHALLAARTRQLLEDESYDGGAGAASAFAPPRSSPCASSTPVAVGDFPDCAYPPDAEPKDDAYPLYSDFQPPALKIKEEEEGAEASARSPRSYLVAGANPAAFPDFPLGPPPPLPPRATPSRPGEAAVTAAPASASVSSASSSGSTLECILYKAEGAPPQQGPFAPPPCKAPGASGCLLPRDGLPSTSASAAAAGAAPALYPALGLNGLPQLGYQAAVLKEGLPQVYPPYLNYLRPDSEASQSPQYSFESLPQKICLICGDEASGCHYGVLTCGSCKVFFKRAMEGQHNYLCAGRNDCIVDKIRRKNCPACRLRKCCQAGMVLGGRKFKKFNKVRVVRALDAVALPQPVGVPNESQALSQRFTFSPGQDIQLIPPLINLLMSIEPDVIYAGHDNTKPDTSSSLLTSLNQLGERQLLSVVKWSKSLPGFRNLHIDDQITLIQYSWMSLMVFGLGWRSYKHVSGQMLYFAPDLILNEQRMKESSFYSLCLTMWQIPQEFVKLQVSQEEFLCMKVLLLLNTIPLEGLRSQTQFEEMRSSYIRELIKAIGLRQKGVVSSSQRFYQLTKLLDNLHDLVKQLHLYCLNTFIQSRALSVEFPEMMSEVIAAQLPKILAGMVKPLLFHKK
As to the kind of experiment: Displacement of [3H]-methyltrienolone from human progesterone receptor expressed in HEK293 cells. Type of assay: cell-based. The procedure, abridged:
(§1)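 Competition binding used lysates of HEK293 cells overexpressing the human receptor. The tracer was ³H-aldosterone for MR and ³H-methyltrienolone for PR. Competitor was tested from 0.01 nM to 10 μM. IC50 was converted to Ki by Cheng–Prusoff. Values are means of at least three experiments, each run in triplicate.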

The subject of assay [3] is Rattus norvegicus. As to the kind of experiment: Antiinflammatory activity in po dosed Sprague-Dawley rat assessed as inhibition of carrageenan-induced IL-1beta secretion incubated for 2 hrs prior to carrageenan challenge measured after 5 hrs by ELISA. Type of assay: functional. The procedure, abridged: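 Male Sprague-Dawley rats (n = 5/group) were dosed at t = 0, and carrageenan was injected into the rear footpad at 2 h. At 5 h the animals were euthanised and the hindpaws weighed to measure edema. Paw exudate was assayed for IL-1β by ELISA.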
(In general: In an ELISA, binding on a coated surface is turned into a signal by an enzyme label.)

The target of assay [4] is T3, Glucocorticoid receptor (Homo sapiens) (UniProt P04150).
T3 sequence (whole entry): T1 sequence (P04150 whole entry)
As to the kind of experiment: Transactivation of human glucocorticoid receptor expressed in HEK293 cells at 10 uM after 24 hrs by luciferase reporter gene assay relative to control. Type of assay: cell-based. In short, it runs like this: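 HEK293 cells were transfected in DMEM with 5% charcoal-stripped FBS, using a CMV-hGR plasmid and a luciferase reporter driven by 2×GRE plus the TK promoter. After overnight incubation, cells were replated and exposed to compound for 24 h, then lysed for luciferase readout.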

The target in assay [5] is T4, Mineralocorticoid receptor (Homo sapiens, UniProt P08235).
T4 sequence (P08235 whole entry): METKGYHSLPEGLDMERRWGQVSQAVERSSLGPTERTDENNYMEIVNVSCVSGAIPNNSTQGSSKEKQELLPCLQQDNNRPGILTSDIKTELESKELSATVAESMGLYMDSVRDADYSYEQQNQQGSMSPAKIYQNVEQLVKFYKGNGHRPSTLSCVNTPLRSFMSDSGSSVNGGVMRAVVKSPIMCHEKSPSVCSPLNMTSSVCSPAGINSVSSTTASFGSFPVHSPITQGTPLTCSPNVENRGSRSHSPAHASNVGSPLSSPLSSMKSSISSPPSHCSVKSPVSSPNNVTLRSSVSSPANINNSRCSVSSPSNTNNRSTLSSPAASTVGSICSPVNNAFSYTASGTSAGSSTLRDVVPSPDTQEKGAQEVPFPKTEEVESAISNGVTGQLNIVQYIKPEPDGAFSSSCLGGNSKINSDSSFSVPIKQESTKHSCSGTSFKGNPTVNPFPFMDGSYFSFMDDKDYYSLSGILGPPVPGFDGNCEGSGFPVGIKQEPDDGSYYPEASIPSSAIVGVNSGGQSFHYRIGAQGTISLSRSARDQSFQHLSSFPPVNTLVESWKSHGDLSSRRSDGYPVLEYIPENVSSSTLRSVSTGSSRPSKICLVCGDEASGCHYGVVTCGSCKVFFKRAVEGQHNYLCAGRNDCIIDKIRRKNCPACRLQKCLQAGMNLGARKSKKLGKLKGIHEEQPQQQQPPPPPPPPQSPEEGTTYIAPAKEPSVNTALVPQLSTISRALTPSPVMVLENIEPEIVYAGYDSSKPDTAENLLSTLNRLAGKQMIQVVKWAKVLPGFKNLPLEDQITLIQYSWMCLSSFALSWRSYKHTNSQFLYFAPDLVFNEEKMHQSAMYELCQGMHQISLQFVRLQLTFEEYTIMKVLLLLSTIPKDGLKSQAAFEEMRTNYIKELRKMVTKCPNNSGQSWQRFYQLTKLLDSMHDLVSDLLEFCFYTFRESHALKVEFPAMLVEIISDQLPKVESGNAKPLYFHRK
As to the kind of experiment: Displacement of [3H]-aldosterone from human mineralocorticoid receptor expressed in HEK293 cells. The assay is classed as cell-based. The procedure, abridged: as §1

Assay [6] is described as follows: Antiinflammatory activity in PMA-differentiated human U937 cells assessed as inhibition of LPS-induced TNFalpha production incubated for 60 mins prior to LPS challenge measured after 24 hrs. To be noted: U-937. Type of assay: functional, cell-based. The procedure, abridged:
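U-937 cells (100 000/well) were differentiated with 20 nM PMA overnight at 37 °C, then refed with PMA-free medium. Cells were pretreated with compound for 60 min, then stimulated with LPS (stock 400 ng/mL) for 24 h at 37 °C. Secreted TNFα was measured by EIA/RIA. Ten-point half-log dilutions were used, each concentration in triplicate.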

Assay [7] can be described thus: Antiinflammatory activity in human CCD-39SK cells assessed as inhibition of IL-1beta-induced IL-6 production incubated for 60 mins prior to IL-1beta induction measured after 24 hrs. Type of assay: functional, cell-based. In short, it runs like this:
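CCD-39SK fibroblasts (20 000/well) were grown in MEM with 2% charcoal/dextran-treated FBS. Cells were pretreated with compound for 60 min, then stimulated with rhIL-1β (1 ng/mL final) for 24 h at 37 °C. IL-6 in clarified supernatant was measured. […] Ten-point half-log dilutions were used, each in triplicate.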

The test system of assay [8] is Rattus norvegicus. As to the kind of experiment: Antiinflammatory activity in po dosed Sprague-Dawley rat assessed as inhibition of carrageenan-induced paw edema incubated for 2 hrs prior to carrageenan challenge measured after 5 hrs […]. Type of assay: functional.
For assay [9], the system named is Rattus norvegicus. As to the kind of experiment: Antiinflammatory activity in Lewis rat collagen-induced arthritis model assessed as reduction in ankle diameter at 10 mg/kg, po administered for 15 days measured during compound dosing. The assay is classed as functional, organism-based. Further details: dose 10 mg/kg. In short, it runs like this: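 Female Lewis rats received collagen injected at the tail base, and disease developed over 14 d. Responding rats (groups of n = 10) were then dosed orally once daily for the next 15 d. Ankle/paw diameter was measured throughout the live phase and summarised as AUC. Hindpaw histology was scored blind from 0 (normal) to 5 (vehicle-level). Statistics used Student's t test vs vehicle, p < 0.01.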

Molecules are shown by their SMILES. Active and inactive are the calls of the source. The rule behind the calls is not given here.

As usually defined, the Ki is the dissociation constant of the complex between target and ligand, obtained from inhibition or displacement. In assay [1], `CCOc1cccc2c1/C(=C(/CC)c1cccc(N(CC)S(C)(=O)=O)c1)c1ccccc1OC2` yielded a Ki of more than 100 nM.

For the compound `CS(=O)(=O)Nc1ccc(C=C2c3ccccc3CCc3ccccc32)cc1`, in assay [1], the Ki was more than 100 nM.

In turn, `C[C@@H]1C[C@H]2[C@@H]3CCC4=CC(=O)C=C[C@]4(C)[C@@]3(F)[C@@H](O)C[C@]2(C)[C@@]1(O)C(=O)CO` [DEXAMETHASONE] came in with a Ki in assay [2] of 561 nM. In [1], `CS(=O)(=O)Nc1ccccc1C=C1c2ccccc2CCc2ccccc21` displayed a Ki of more than 100 nM. What is called ED50 is the dose that gives a 50% effect, or the effect in half of the subjects. A word on the IC50: it is the midpoint of a concentration-inhibition curve. On to `C[C@]12C=CC(=O)C=C1CC[C@@H]1[C@@H]2[C@@H](O)C[C@@]2(C)[C@H]1CC[C@]2(O)C(=O)CO` [PREDNISOLONE], for which the ED50 in assay [3] was determined as 0.31 mg/kg; in assay [8], 7.6 mg/kg. This compound also had an Efficacy in assay [4] of 114%. This compound gave a Ki in [5] of 0.29 nM. In addition, the IC50 worked out at 8.2 nM in assay [6] and 7.26 nM in [7]. Further, the result in assay [9] was Active. Take `CNS(=O)(=O)c1cccc(C=C2c3ccccc3CCc3ccccc32)c1`: the Ki in assay [1] was more than 100 nM.

Turning to `Nc1cccc(C=C2c3ccccc3CCc3ccccc32)c1`, in assay [1], the Ki was more than 100 nM. Still for that read-out and setting: the value for `C(=C1c2ccccc2CCc2ccccc21)c1ccccc1` was more than 100 nM.
